Measured values of several laboratories.
Compare with care: the assays were run in different laboratories. pIC50: −log10 of the molar value.
Cell line: MDA-MB-231

Fc1ccc(-c2nc3ccccc3n2Cc2ccccc2)cc1
pIC50 (cell growth or viability; MTT): 4.46

FC(F)(F)c1cccc(Nc2ncnc3ccc(Nc4ccccc4)cc23)c1
pIC50 (cell growth or viability; MTT; 24 h): 4.81

Cc1ccc2nc(-c3c(F)cccc3Cl)[nH]c2c1
pIC50 (cell growth or viability; MTT; 48 h): 4.46

O=C(Nc1nnc(-c2cc3ccccc3[nH]2)s1)c1cc2c([nH]c3ccccc32)c(-c2ccc(F)cc2)n1
pIC50 (cell growth or viability; MTT; 72 h): 5.17

FC(F)(F)c1cccc(Nc2ncnc3ccc(-c4ccc(Cl)cc4)cc23)c1
pIC50 (cell growth or viability; MTT; 24 h): 4.94

COc1cc([C@@H]2C[C@@H](C)OC(=O)c3cc4ccccn4c32)cc(OC)c1OC (racemic)
pIC50 (cell growth or viability; resazurin; 72 h): < 4.00

CC(=O)O[C@@]12CO[C@@H]1C[C@H](O)[C@@]1(C)C(=O)[C@H](O)C3=C(C)[C@@H](OC(=O)[C@H](O)[C@@H](NC(=O)OC(C)(C)C)c4ccccc4)C[C@@](O)([C@@H](OC(=O)c4ccccc4)[C@H]21)C3(C)C
pIC50 (cell growth or viability; ATP luminescence; 72 h): 8.66

CCn1c(-c2nnc(NC(=O)c3cc4c([nH]c5ccccc54)c(-c4cc(OC)c(OC)c(OC)c4)n3)s2)cc2ccccc21
pIC50 (cell growth or viability; MTT; 72 h): 5.06

FC(F)(F)c1cccc(Nc2ncnc3ccc(-c4ccsc4)cc23)c1
pIC50 (cell growth or viability; MTT; 24 h): 5.53

O=C(c1cc(Cc2n[nH]c(=O)c3ccccc23)ccc1F)N1CCN(C(=O)C2CC2)CC1
pIC50 (cell growth or viability; MTT; 48 h): 3.61

CCOc1ccc(-c2nc3ccccc3[nH]2)cc1
pIC50 (cell growth or viability; MTT; 48 h): < 4.00

CC(C)C(=O)Nc1ccc([N+](=O)[O-])c(C(F)(F)F)c1
pIC50 (cell growth or viability; CCK-8; 48 h): < 4.30

COc1ccc(-c2ccc3ncnc(Nc4cccc(C(F)(F)F)c4)c3c2)cc1
pIC50 (cell growth or viability; MTT; 24 h): 5.19

C[C@@H]1C[C@H](c2cccc(F)c2)c2c(cc3ccccn23)C(=O)O1 (racemic)
pIC50 (cell growth or viability; resazurin; 72 h): 4.10

COc1c(C)c(OS(=O)(=O)c2ccc3ccccc3c2)c(C)c(OS(=O)(=O)c2ccc3ccccc3c2)c1C(=O)/C=C/c1ccccc1
pIC50 (cell growth or viability; SRB; 72 h): < 4.30

COc1cccc2c1C(=O)c1c(O)c3c(c(O)c1C2=O)C[C@@](O)(C(=O)CO)C[C@@H]3O[C@H]1C[C@H](N)[C@H](O)[C@H](C)O1
pIC50 (cell growth or viability; resazurin; 72 h): 6.42

CN(C)c1ccc2cc(C(=O)N[C@@H](CCCNC(=N)CCl)C(=O)NCc3ccccc3)ccc2c1
pIC50 (cell growth or viability; 48 h): 5.15

CN(C)c1ccc(-c2nc3ccccc3[nH]2)cc1
pIC50 (cell growth or viability; MTT; 48 h): 4.54

COc1cccc2c1C(=O)c1c(O)c3c(c(O)c1C2=O)C[C@@](O)(C(=O)CO)C[C@@H]3O[C@H]1C[C@H](N)[C@H](O)[C@H](C)O1
pIC50 (cell growth or viability; SRB): 6.35

COc1ccc(Br)cc1/C=C/C(=O)c1ccc(NC(C)=O)cc1
pIC50 (cell growth or viability; MTT; 72 h): 5.02

Oc1ccccc1-c1nc2ccccc2[nH]1
pIC50 (cell growth or viability; MTT; 48 h): 4.44

COc1cccc2c1C(=O)c1c(O)c3c(c(O)c1C2=O)C[C@@](O)(C(=O)CO)C[C@@H]3O[C@H]1C[C@H](N)[C@H](O)[C@H](C)O1
pIC50 (cell growth or viability; MTT; 72 h): 5.83

Oc1ccc(-c2ccc3ncnc(Nc4cccc(C(F)(F)F)c4)c3c2)cc1
pIC50 (cell growth or viability; MTT; 24 h): 5.40

Nc1ccn([C@@H]2O[C@H](CO)[C@@H](O)C2(F)F)c(=O)n1
pIC50 (cell growth or viability; resazurin; 72 h): 5.35

CC(C)[C@H](N)c1nc2cc(-c3ccncc3F)sc2c(=O)[nH]1
pIC50 (cell growth or viability; MTT): 5.92

O=C(C=C[c-]1cccc1)c1sccc1Br.[Fe+2].c1cc[cH-]c1
pIC50 (cell growth or viability; MTT; 72 h): 5.18

CC(=O)CC(=O)[c-]1cccc1.[Fe+2].c1cc[cH-]c1
pIC50 (cell growth or viability; MTT; 96 h): 4.33

COc1c(C)c(OC)c2c(c1C)OC(c1ccccc1)CC2=O (stereo not drawn)
pIC50 (cell growth or viability; SRB; 72 h): < 4.30

C[C@@H]1C[C@H](c2cccc(Cl)c2)c2c(cc3ccccn23)C(=O)O1 (racemic)
pIC50 (cell growth or viability; resazurin; 72 h): 4.44

COc1cccc2c1C(=O)c1c(O)c3c(c(O)c1C2=O)C[C@@](O)(C(=O)CO)C[C@@H]3O[C@H]1C[C@H](N)[C@H](O)[C@H](C)O1
pIC50 (cell growth or viability; MTT): 5.17

CC(=O)Nc1nc(C)c(-c2csc(Nc3ccccc3)n2)s1
pIC50 (cell growth or viability; MTT; 72 h): 4.80

Oc1cccc(Nc2ccc3ncnc(Nc4cccc(C(F)(F)F)c4)c3c2)c1
pIC50 (cell growth or viability; MTT; 24 h): 5.48

CCOc1ccc(-c2nc3ccccc3n2Cc2ccccc2)cc1
pIC50 (cell growth or viability; MTT): 4.68

CCn1c(-c2nnc(NC(=O)c3cc4c([nH]c5ccccc54)c(-c4ccc(OC)cc4)n3)s2)cc2ccccc21
pIC50 (cell growth or viability; MTT; 72 h): 5.03

O=C(CSc1nc2ccc(N=Cc3ccc(Sc4nnnn4-c4ccccc4)o3)cc2s1)N1CCOCC1
pIC50 (cell growth or viability; MTT; 48 h): 4.68

O=Cc1ccc(-c2ccc3ncnc(Nc4cccc(C(F)(F)F)c4)c3c2)cc1
pIC50 (cell growth or viability; MTT; 24 h): 5.06

Cc1cc(NS(=O)(=O)c2ccc(NC(=O)COc3ccc(C(C)(C)c4ccccc4)cc3)cc2)nc(C)n1
pIC50 (cell growth or viability; MTT; 72 h): 4.41

Cc1nc(Nc2ncc(C(=O)Nc3c(C)cccc3Cl)s2)cc(N2CCN(CCO)CC2)n1
pIC50 (cell growth or viability; MTT; 24 h): 4.60

COc1cc(/C=C2\SC(=O)NC2=O)ccc1OCc1ccc(Cl)cc1Cl
pIC50 (cell growth or viability; MTT; 48 h): 4.59

COc1cccc([C@@H]2C[C@@H](C)OC(=O)c3cc4ccccn4c32)c1 (racemic)
pIC50 (cell growth or viability; resazurin; 72 h): 4.28

COC1=C2C[C@@H](C)C[C@H](OC)[C@H](O)[C@@H](C)/C=C(\C)[C@H](OC(N)=O)[C@@H](OC)/C=C\C=C(/C)C(=O)NC(=CC1=O)C2=O
pIC50 (cell growth or viability; MTT): 7.19

CC(C)C[C@H](NC(=O)[C@H](Cc1ccccc1)NC(=O)c1cnccn1)B(O)O
pIC50 (cell growth or viability; ATP luminescence): 7.89

Clc1ccc(-c2nc3ccccc3[nH]2)cc1Cl
pIC50 (cell growth or viability; MTT; 48 h): 5.01

C[C@@H]1C[C@H](c2ccc(Br)cc2)c2c(cc3ccccn23)C(=O)O1 (racemic)
pIC50 (cell growth or viability; resazurin; 72 h): 4.78

CSc1ccc(-c2nc3ccc(C)cc3n2Cc2ccccc2)cc1
pIC50 (cell growth or viability; MTT): 4.66

O=C1C[C@@H](c2ccc(O)cc2)Oc2cc(O)cc(O)c21
pIC50 (cell growth or viability; MTT; 48 h): 5.53

[Na+].[Na+].[Na+].[O]=[V]([O-])([O-])[O-]
pIC50 (cell migration; inhibitor): 5.25

COc1ccc(/C=C/C(=O)c2cc(Br)ccc(=O)c2O)cc1
pIC50 (cell growth or viability; MTT; 48 h): 5.26
